# Screening data from PubChem BioAssay.
# Hits are enriched below; roughly 1.3% of the tested compounds scored in any of these assays.
# HCV NS3 hel inh = blocks Hepatitis C virus NS3 helicase unwinding; NS3 helicase DNA unwinding, Cy5 molecular beacon fluorescence; inhibition, % at 10.9 µM; actives 0.56% (n = 290,000);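 active means inhibition above the mean of all tested compounds plus 3 SD, set per campaign, cut at about 35% in these data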;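 further: 0% = DMSO wells and 100% = thioflavine S control wells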
#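 Compound dosing – single dose, 10.9 µM nominal final, DMSO 0.8% final · System – NS3 helicase fragment of HCV · Buffer or medium – MOPS pH 6.5, MgCl2, DTT, Tween20, BSA · Signal – Cy5 beacon fluorescence read at start and 1 h · Also added – annealed dual-labelled DNA beacon duplex, ATP-started · Schedule – 1 h at 25 °C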
# HCV core dimer = blocks dimerization of HCV core protein. TR-FRET GST/Flag-core106 dimerization, 1536-well. inhibition, % at 5 µM. actives 0.33% (n = 300,000). AID 1899;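 active means inhibition above the mean of all tested compounds plus 3 SD, set per screening campaign, cut at about 45% in these data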
#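 Test system: GST/Flag-tagged HCV core106 proteins; Medium: KF-containing HEPES buffer, pH 7.45, DTT, CHAPS, BSA; Times: compound-protein-antibody incubation 4 h at 22.5 °C; Detection: TR-FRET 671 and 617 nm emission; Benchmarks: wells lacking GST-core106 and wells with excess unlabelled core106.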
# TbMetRS inhib = blocks T. brucei methionyl-tRNA synthetase activity | inhibition, % at 11.9 µM | actives 0.4% (n = 360,000) | AID 624268 | purified T. brucei MetRS, ATP depletion, Kinase-Glo luminescence;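 active means inhibition above a per-plate cutoff of the control wells' mean inhibition plus 3 SD, cut at about 5.5% in these data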;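 further: 0% = DMSO wells median and 100% = median of wells with control inhibitor compound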
#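 Material – parasite MetRS enzyme · Medium – HEPES-MgCl2-KCl buffer plus DTT, spermine, BSA, pyrophosphatase · Reagent – ATP, methionine and E. coli bulk tRNA substrates · Times – 15 min enzyme-compound preincubation, 2 h reaction, 10 min detection, 25 °C · Measured by – luminescence of leftover ATP · Evaluation – percent inhibition relative to median high and low control wells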
# Hep lipid drop = modulators of hepatic lipid droplet formation. AML12 mouse hepatocytes, oleate lipid droplets, BODIPY imaging. inhibition, % at 6.5 µM. actives 0.4% (n = 240,000). AID 1656;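 active means lipid droplet intensity inhibited by at least 50%, with more than 500 cells counted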
#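 Assay system: AML12 mouse liver cells | Compound dosing: One dose, 6.5 µM compound | Read-out basis: Droplet intensity reduction, % inhibition | Measured by: Fluorescence imaging, 20x objective, two fields per well | Schedule: Overnight treatment with compound plus oleate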
# NS3 helicase cf = HCV NS3 helicase inhibition, confirmation assay. AID 1943. NS3 helicase DNA unwinding, Cy5 molecular beacon fluorescence. inhibition, % at 10.9 µM. actives 31% (n = 1,600). shares compounds with HCV NS3 hel inh;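 active means inhibition above the mean of all tested compounds plus 3 SD, cutoff set per campaign, cut at about 36% in these data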
# FID counter trip = counter-screen for HCV NS3 helicase inhibitors: DNA intercalator displacement | DNA fluorescent intercalator displacement, fluorescence | AID 1945 | shares compounds with HCV NS3 hel inh | actives 4% (n = 1,600) | inhibition, % at 7.9 µM; in the data active means inhibition above about 37%;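 further: 0% = vehicle and 100% = reference compound; higher means more displacement of ethidium bromide from the DNA hairpin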
# FID counter DR = counter-screen for HCV NS3 helicase inhibitors: DNA intercalator displacement dose response; shares compounds with HCV NS3 hel inh; fluorescent intercalator displacement from DNA, fluorescence; IC50, µM; 120 tested, under 10 active; AID 2172; call rule not given here
# Active calls of the source: *; i = inactive; x = no result given.
SMILES,HCV NS3 hel inh,HCV core dimer,TbMetRS inhib,Hep lipid drop,NS3 helicase cf,FID counter trip,others
COc1cccc(N=Cc2c(O)n(Cc3ccco3)c(=O)[nH]c2=O)c1,17.0,7.6,-0.4,19.1,x,x,
CN1C2CNC(=O)CC1C1CCC2C1 (centres undefined),x,x,0.2,x,x,x,
Cc1cccc(N2C(=O)NC(=O)/C(=C/c3ccc(-c4ccc(C(=O)O)c(Cl)c4)o3)C2=O)c1,37.3*,-0.4,x,-12.7,-22.4,13.6,
COc1ccc2c(c1)[nH]c1c(C)nccc12,x,2.2,0.0,x,x,x,
O=C1NC(=O)N(Cc2ccco2)C(=O)/C1=C/c1ccc(-c2cccc([N+](=O)[O-])c2)o1,38.6*,16.0,0.2,-15.7,66.5*,17.6,
C=CCn1c(O)c(C(C)=NCCN2CCN(C(=S)NC)CC2)c(=O)[nH]c1=O,9.2,1.9,-0.3,2.8,x,x,
FC(F)(F)c1cccc(NC2=NCCS2)c1,x,x,-0.2,x,x,x,
CC(C)n1c(=O)c(C=Nc2ccc(F)cc2)c(O)n(Cc2ccco2)c1=O,48.2*,22.6,2.5,10.6,-4.8,5.1,
O=C1NC(=O)N(Cc2ccco2)C(=O)/C1=C\c1cccn1CCOc1ccc(Cl)cc1,43.7*,0.7,0.0,14.8,24.7,-5.4,
O=C1NC(=O)C(=Cc2ccc(Cl)cc2)C(=O)N1,x,x,-0.5,x,x,x,
O=C(N/N=C/c1c(O)n(CCc2ccc(F)cc2)c(=O)[nH]c1=O)c1ccncc1,37.9*,-8.0,-0.4,-5.3,-5.8,-13.0,
Cc1ccccc1-n1c(O)c(C=Nc2ccc3c(c2)OCO3)c(=O)[nH]c1=O,36.7*,-3.4,-0.4,x,-14.3,1.1,
COc1ccc(OCC#CCN2CCNCC2)cc1,4.6,4.0,1.1,-0.3,x,x,
c1cncc(C2CC(c3cccs3)n3ncnc3N2)c1 (centres undefined),-6.6,-3.0,-0.5,-0.3,x,x,
O=C1NC(=S)N(c2ccccc2)C(=O)/C1=C/c1ccco1,41.2*,4.0,-0.6,-24.5,68.8*,0.3,
COc1ccc(OC(=O)N(C)C[C@@H]2OCc3cnnn3CCCC(=O)N([C@@H](C)CO)C[C@@H]2C)cc1,x,x,-1.9,x,x,x,
CCn1c(O)c(C=Nc2ccc(N3CCOCC3)cc2)c(=O)n(CC)c1=S,39.7*,-4.8,0.7,x,-7.0,-22.4,
CCOc1ccccc1-n1c(O)c(C=Nc2ccc(N(CC)CC)cc2)c(=O)[nH]c1=O,54.2*,0.1,-0.8,x,-7.3,-12.5,
CCCc1cc(=O)oc2cc(OCC(=O)N3CCC(C(=O)O)(c4ccccc4)CC3)ccc12,48.8*,1.8,-2.5,-6.8,-23.8,-26.0,
O=C(c1ccccc1)c1cn(CC(=O)N2CCCC2)c2ccccc12,-11.5,-1.4,-0.8,x,x,x,
COc1ccc(N2CCN(Cc3nc4ccccc4[nH]3)CC2)cc1,37.9*,-14.7,2.8,-18.2,-11.2,-1.6,
O=C(O)c1cccc2c1NC(C(=O)O)C1CC(Sc3ccccc3[N+](=O)[O-])C(Cl)C21 (centres undefined),34.7,-5.7,1.1,7.1,x,x,
O=C1NC(=S)N(Cc2ccco2)C(=O)/C1=C\c1cccs1,51.6*,x,x,14.5,77.1*,21.0,
CC(=O)c1ccc2c(c1)C1C(Cl)C(Sc3ccccc3[N+](=O)[O-])CC1C(C(=O)O)N2 (centres undefined),40.7*,-2.2,0.0,8.4,52.0*,7.3,
CC(=O)C1C(N2CC2)CC2C3CC=C4CC(O)CCC4(C)C3CCC21C (centres undefined),x,x,0.2,x,x,x,
SMILES,HCV NS3 hel inh,HCV core dimer,TbMetRS inhib,Hep lipid drop,NS3 helicase cf,FID counter trip,others
Cc1ccc(/C=C2\C(=O)NC(=S)N(c3ccc(F)cc3)C2=O)o1,19.7,x,-1.6,-3.7,x,x,
O=c1nc(/C=C/c2ccc(Cl)cc2Cl)cc(C(F)(F)F)[nH]1,46.4*,x,-0.3,-0.8,70.4*,-16.4,
C[C@@H]1CN([C@H](C)CO)C(=O)CCCn2nncc2CO[C@H]1CN(C)C(=O)Oc1cccc2ccccc12,x,x,0.1,x,x,x,
CCN1C(=O)C(=C/C=C/c2ccco2)C(=O)N(CC)C1=S,39.1*,45.9,-0.3,-15.6,75.3*,5.9,
CCC12C=CCN3CCC4(c5cc(Br)c(OC)cc5N(C)C4C(O)(C(=O)OC)C1OC(C)=O)C32 (centres undefined),-11.0,3.1,0.1,x,x,x,
COc1ccc(N2C(=O)NC(=O)/C(=C/c3ccc([N+](=O)[O-])s3)C2=O)cc1,38.5*,1.3,0.1,1.0,50.1*,0.2,FID counter DR=i
O=C(c1ccccc1)c1cn(CC(=O)N2CCOCC2)c2ccccc12,57.0*,-4.1,-0.2,4.2,-6.9,3.5,
CC1C(c2cccs2)=[N+]([O-])C(C)(C(=O)c2cccs2)N1O (centres undefined),10.1,0.2,-0.9,6.7,x,x,
C=CCN1C(=O)/C(=C/c2cccs2)C(=O)NC1=S,17.8,0.6,0.5,-19.0,x,x,
c1cc2c(cc1-c1ccc3c(c1)OCO3)CNCc1cnnn1-2,x,x,0.6,x,x,x,
COC(=O)C1=C(c2ccc(Cl)c(C(F)(F)F)c2)C[C@@H]2CC[C@H]1N2C(=O)NCc1ccc2c(c1)OCO2,x,x,0.0,x,x,x,
CC1(C)CC(CCNCc2ccc3c(c2)OCO3)(Cc2ccccc2)CCO1 (centres undefined),-9.3,-3.0,-0.5,-2.1,x,x,
CC/C(=N\NC(=O)Nc1ccccc1)c1c(O)n(Cc2ccccc2)c(=O)[nH]c1=O,5.4,1.9,0.5,11.5,x,x,
Cc1cc(/C=C2/C(=O)NC(=O)N(Cc3ccco3)C2=O)c(C)n1-c1ccccc1,49.8*,35.0,0.5,6.1,7.5,-28.6,
COc1cccc(N2C(=O)/C(=C/c3ccc(C)o3)C(=O)NC2=S)c1,36.1*,9.2,0.0,11.8,59.5*,-13.5,
O=C1NC(=O)N(Cc2ccccc2)C(=O)/C1=C/C=C/c1ccco1,33.3,11.5,0.3,-4.2,x,x,
CN(C)[C@@H]1C(=O)C(C(N)=O)=C(O)[C@@]2(O)C(=O)C3=C(O)c4c(O)cccc4[C@@](C)(O)[C@H]3[C@H](O)[C@@H]12,36.3*,34.7,0.6,-5.3,96.8*,18.1,
CN(C)[C@@H]1C(=O)C(C(N)=O)=C(O)[C@@]2(O)C(=O)C3=C(O)c4c(O)ccc(Cl)c4[C@@](C)(O)[C@H]3C[C@@H]12,47.6*,-0.1,-1.3,1.8,7.5,20.1,
CC[n+]1c(/C=C/C=C/c2ccc(N(C)C)cc2)sc2ccccc21,48.1*,-28.9,-2.1,-98.6,107.3*,36.0,
